Assay [1] in a line: Her2 expression decrease, cell viability multiplex – SKBR3 breast tumor cells, AlphaScreen, ATP viability, primary screen (AID 461;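 active = Her2 level under about 52% in both replicate screens, with viability over 70% of control, limit read from the data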;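 as to Her2 level: lower value means less Her2 protein in the cells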;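 as to viability: percent of carrier control wells set as 100% viability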). The following applies: SKBR3 Her2 protein level, 18-24 h, measured here: SKBR3 viability, ATP luminescence, at 10 µM. Background: In Alpha technology, singlet oxygen from a donor bead excites a nearby acceptor bead.
The target in assay [2] is Receptor tyrosine-protein kinase erbB-2 (Homo sapiens) (UniProt P04626). The description is as above. The following applies: 18-24 h, at 10 µM, stronger effect = lower value.
Chain of Receptor tyrosine-protein kinase erbB-2 (Homo sapiens) (P04626 whole entry, looked up): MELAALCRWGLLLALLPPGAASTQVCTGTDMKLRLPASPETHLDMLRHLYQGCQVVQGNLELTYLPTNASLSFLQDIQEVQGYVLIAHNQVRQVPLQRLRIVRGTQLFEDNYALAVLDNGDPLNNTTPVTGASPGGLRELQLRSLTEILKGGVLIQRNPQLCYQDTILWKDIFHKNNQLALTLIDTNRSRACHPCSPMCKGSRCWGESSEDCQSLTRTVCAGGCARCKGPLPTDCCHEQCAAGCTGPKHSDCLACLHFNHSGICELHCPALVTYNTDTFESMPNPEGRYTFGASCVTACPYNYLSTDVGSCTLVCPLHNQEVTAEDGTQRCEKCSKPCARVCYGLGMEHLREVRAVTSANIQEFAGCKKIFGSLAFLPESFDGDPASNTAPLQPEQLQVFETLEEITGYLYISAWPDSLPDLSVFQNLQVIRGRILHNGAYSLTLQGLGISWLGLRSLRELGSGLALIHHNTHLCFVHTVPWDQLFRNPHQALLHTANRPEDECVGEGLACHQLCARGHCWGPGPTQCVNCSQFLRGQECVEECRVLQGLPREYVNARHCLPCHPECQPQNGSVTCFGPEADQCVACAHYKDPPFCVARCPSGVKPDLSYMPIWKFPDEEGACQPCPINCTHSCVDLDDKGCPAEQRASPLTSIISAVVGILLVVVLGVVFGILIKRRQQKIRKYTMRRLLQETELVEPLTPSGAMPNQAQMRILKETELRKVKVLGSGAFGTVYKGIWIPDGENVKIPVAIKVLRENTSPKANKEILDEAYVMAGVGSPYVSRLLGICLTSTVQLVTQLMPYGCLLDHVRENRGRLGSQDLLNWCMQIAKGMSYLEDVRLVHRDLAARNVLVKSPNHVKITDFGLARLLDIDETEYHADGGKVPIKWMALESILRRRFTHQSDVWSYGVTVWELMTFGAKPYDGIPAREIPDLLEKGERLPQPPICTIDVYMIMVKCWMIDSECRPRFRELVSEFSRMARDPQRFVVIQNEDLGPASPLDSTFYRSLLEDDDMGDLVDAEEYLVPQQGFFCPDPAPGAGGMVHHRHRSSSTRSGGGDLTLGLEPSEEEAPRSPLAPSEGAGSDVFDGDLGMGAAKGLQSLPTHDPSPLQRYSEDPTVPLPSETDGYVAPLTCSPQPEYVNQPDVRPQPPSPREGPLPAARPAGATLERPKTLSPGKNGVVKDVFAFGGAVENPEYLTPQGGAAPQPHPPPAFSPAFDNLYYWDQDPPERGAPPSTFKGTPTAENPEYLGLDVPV
Assay [3] in a line: reduced viability of SK-BR-3 breast cancer cells – cell-based, 24 h, human, pilot screen (AID 572;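 active = viability at or below 10% of carrier control in both of two separate runs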;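 also: compound exposure lasted between 18 and 24 h rather than exactly 24 h; 100% = carrier-treated control wells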). To be noted: SK-BR-3 viability, CellTiter-Glo luminescence, at 10 µM, stronger effect = lower value.
The nature of assay [4]: HUVEC growth inhibition – cell-based, human, primary screen (AID 575;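 active = viability at or below 30% in both replicate assays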;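 also: 100% = median of untreated cell wells with 0.1% DMSO on each plate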). The following applies: HUVEC proliferation, CellTiter-Glo luminescence, 72 h; at 10 µM; stronger effect = lower value. In outline:
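Assay system: Primary human umbilical vein endothelial cells | Quantity: 1250 cells per well | Medium: Supplemented EBM, 2% fetal bovine serum | Detection: CellTiter-Glo luminescence measuring cellular ATP | Read-out: % viability vs DMSO wells | Plate: Collagen-coated 384-well format | Times: 72 h exposure, 37 °C, 5% CO2, 30 min RT equilibration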
(ATP-based viability assays read luminescence as a measure of living cells.)

Assay [5] can be described thus: H69AR cell proliferation blockers – human, duplicate replicates, primary screen (AID 580;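 active = viability at or under a set limit in both replicates, limit being median viability minus 3 SD, cut at about 48% in these data, passing the limit was not always enough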;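 also: 100% = mean luminescence of untreated wells and 0% = no signal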). The following applies: H69AR lung tumor cells viability, ATP luminescence, 72 h; at 10 µM; stronger effect = lower value.
Assay [6] in a line: MRP1 drug-resistance reversers in H69AR cells – cell-based, doxorubicin co-treatment, pilot screen (AID 601;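 active = viability loss from added drug above about 55%, and viability with drug at most 40%, in both replicates, limit read from the data, passing the limit was not always enough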). To be noted: CellTiter-Glo, 72 h, at 10 µM; for differential viability (reversal): stronger effect = higher value.
The nature of assay [7]: yeast transport mutant growth inhibition pilot in 384-well plates, post-Golgi transport modulator project (AID 636; in the data active = inhibition above about 31%). The following applies: absorbance 615 nm, about 18 h, stronger effect = higher value.
Assay [8] can be described thus: growth suppression of yeast trafficking mutant, preliminary HTS, modulators of trafficking downstream of Golgi apparatus project, 1536-format plate, OD 615 nm (AID 637). The following applies: yeast transport mutant growth, absorbance 615 nm, 18 h; stronger effect = higher value.
Setting [9] is: H69AR cells + 2 uM doxorubicin, measured here: viability with 2 uM doxorubicin, stronger effect = lower value.
The mark [10] stands for this setting: H69AR cells, compound alone cytotoxicity.

Active and inactive are the calls of the source. Rule as the data show it, unless noted: active = inhibition above about 30%; inactive = the rest.

Data on 16 compounds can be found in PubChem BioAssay.

Turning to `Clc1ccc(Cl)c(-c2ccc(/C=N/c3ncn[nH]3)o2)c1`, the viability (in general, a read-out of living cells in per cent, often relative to untreated cells) was 105% in assay [1]; 105% (inactive) in assay [3]; 64.5% (inactive) in assay [4]; 72.8% (inactive) in assay [5]; 84.8% in assay [6] (setting [9]); 72.8% in assay [6] (setting [10]). The Her2 level in assay [2] was 81% (inactive). Also, in assay [6] (H69AR cells + 2 uM doxorubicin), the differential viability (reversal) was -11.9% (inactive). The inhibition (commonly the change of the read-out against control, counted positive when it falls) in assay [7] was -6.8% (inactive); in assay [8] it was 4.59% (inactive).

Turning to `Cc1csc2nc(CSc3nc4ccccc4o3)c(Br)n12`, the viability in assay [1] was 84.5%; in assay [3], 84.5% (inactive); in assay [4], 85.6% (inactive); in assay [5] it was 83% (inactive); in assay [6] (setting [9]), 79.8%; in assay [6] (setting [10]), 83%. In addition, the Her2 level in assay [2] was 60% (inactive). Besides, in assay [6] (H69AR cells + 2 uM doxorubicin), the differential viability (reversal) was 3.21% (inactive). Besides, the inhibition in assay [7] is -3.87% (inactive); in assay [8] it was 10.5% (inactive).

Regarding `CCn1nc(C(=O)OCC(=O)N2CCc3ccccc32)c2ccccc2c1=O`, the viability in assay [1] was 99.5%; in assay [3] it was 99.5% (inactive); in assay [4], 88.2% (inactive); in assay [5], 96.8% (inactive); in assay [6] (setting [9]), 94.6%; in assay [6] (setting [10]), 96.8%. The Her2 level in assay [2] was 106% (inactive). Moreover, the differential viability (reversal) in assay [6] (H69AR cells + 2 uM doxorubicin) was 2.27% (inactive). Further, the inhibition in assay [7] is 1.41% (inactive); in assay [8] it was -11.2% (inactive).

On to `O=C1NC(c2ccco2)Nc2ccccc21` (stereo not given), for which the viability in assay [1] is 82.5%; in assay [3], 82.5% (inactive); in assay [4], 107% (inactive); in assay [5] it was 97.8% (inactive); in assay [6] (setting [9]) it was 90.8%; in assay [6] (setting [10]) it was 97.8%. Further, the Her2 level in assay [2] was 85.5% (inactive). Further, the differential viability (reversal) in assay [6] (H69AR cells + 2 uM doxorubicin) is 7.01% (inactive). For the same compound, the values for the inhibition in assay [7] and in assay [8] were 0.55% (inactive) and -6.98% (inactive), respectively.

Regarding `CC(=O)N1CCC(N(C(=O)Nc2ccc(C)c(C)c2)C2CCCC2)CC1`, the viability in assay [1] was 92%; in assay [3] it was 92% (inactive); in assay [4], 90.4% (inactive); in assay [5], 85.6% (inactive); in assay [6] (setting [9]), 89.1%; in assay [6] (setting [10]) it was 85.6%. Moreover, in assay [2], the Her2 level was 102% (inactive). Besides, the differential viability (reversal) in assay [6] (H69AR cells + 2 uM doxorubicin) was -3.42% (inactive). The inhibition in assay [7] is -1.54% (inactive); in assay [8], -5.33% (inactive).

As for `N#Cc1cc2sc3nnc(-c4ccncc4)n3c2cc1C#N`, the viability was 112% in assay [1]; 112% (inactive) in assay [3]; 37.8% (inactive) in assay [4]; 32.3% (active) in assay [5]; 50.5% in assay [6] (setting [9]); 32.3% in assay [6] (setting [10]). In addition, the Her2 level in assay [2] was 35.5% (active). The differential viability (reversal) in assay [6] (H69AR cells + 2 uM doxorubicin) was -18.2% (inactive). Moreover, the values for the inhibition in assay [7] and in assay [8] were -1.71% (inactive) and 7.94% (inactive), respectively.

`COc1ccccc1NC(=O)CSc1nnc(-c2ccncc2)n1CC1CCCO1` (stereo not given): the viability in assay [1] is 97%; in assay [3] it was 97% (inactive); in assay [4], 103% (inactive); in assay [5], 96.7% (inactive); in assay [6] (setting [9]), 90.1%; in assay [6] (setting [10]), 96.7%. Also, the Her2 level in assay [2] is 91% (inactive). Also, in assay [6] (H69AR cells + 2 uM doxorubicin), the differential viability (reversal) is 6.53% (inactive). For the same compound, the values for the inhibition in assay [7] and in assay [8] were -5.33% (inactive) and -3.81% (inactive), respectively.

`O=C(O)Cn1cc(C(=O)c2ccco2)c2ccccc21`: the viability in assay [1] was 95%; in assay [3], 95% (inactive); in assay [4], 105% (inactive); in assay [5], 85.5% (inactive); in assay [6] (setting [9]), 90.3%; in assay [6] (setting [10]) it was 85.5%. For the same compound, the Her2 level in assay [2] is 100% (inactive). Further, in assay [6] (H69AR cells + 2 uM doxorubicin), the differential viability (reversal) is -4.73% (inactive). The inhibition in assay [7] was -0.52% (inactive); in assay [8], 3.61% (inactive).

As for `NC(=O)CCS(=O)(=O)CCN1CCCCC1`, the viability in assay [1] was 93.5%; in assay [3], 93.5% (inactive); in assay [4], 102% (inactive); in assay [5] it was 93.2% (inactive); in assay [6] (setting [9]), 93.7%; in assay [6] (setting [10]), 93.2%. Moreover, the Her2 level in assay [2] is 86% (inactive). Moreover, the differential viability (reversal) in assay [6] (H69AR cells + 2 uM doxorubicin) is -0.51% (inactive). Also, the inhibition in assay [7] is -0.13% (inactive); in assay [8] it was -2.95% (inactive).

With `CC(O)c1n(C)c(Cl)c[n+]1C` (stereo not given), the viability was 114% in assay [1]; 114% (inactive) in assay [3]; 109% (inactive) in assay [4]; 103% (inactive) in assay [5]; 106% in assay [6] (setting [9]); 103% in assay [6] (setting [10]). The Her2 level in assay [2] was 95% (inactive). In assay [6] (H69AR cells + 2 uM doxorubicin), the differential viability (reversal) was -3.03% (inactive). Also, the inhibition in assay [7] is -0.66% (inactive); in assay [8] it was 6.39% (inactive).

Regarding `Cc1cccc(C(OC(=O)c2ccco2)C(=O)NCc2ccccc2)n1` (stereo not given), the viability in assay [1] is 102%; in assay [3], 102% (inactive); in assay [4], 86.6% (inactive); in assay [5], 96.1% (inactive); in assay [6] (setting [9]) it was 88.3%; in assay [6] (setting [10]) it was 96.1%. For the same compound, the Her2 level in assay [2] is 90% (inactive). In addition, the differential viability (reversal) in assay [6] (H69AR cells + 2 uM doxorubicin) is 7.79% (inactive). For the same compound, the inhibition in assay [7] was -2.03% (inactive); in assay [8] it was -1.64% (inactive).

Turning to `Nc1ccc(-n2c(N)c(C(=O)NCc3ccc4c(c3)OCO4)c3nc4ccccc4nc32)cc1`, the viability in assay [1] is 72.5%; in assay [3], 72.5% (inactive); in assay [4], 64.6% (inactive); in assay [5] it was 55.5% (inactive); in assay [6] (setting [9]), 72.9%; in assay [6] (setting [10]), 55.5%. Also, the Her2 level in assay [2] is 66.5% (inactive). Moreover, the differential viability (reversal) in assay [6] (H69AR cells + 2 uM doxorubicin) was -17.4% (inactive). In addition, the inhibition in assay [7] was -1.73% (inactive); in assay [8] it was 6.61% (inactive).

For `CCC1C(=O)n2nc(-c3ccccc3)cc2N=C1C` (stereo not given), the viability in assay [1] is 106%; in assay [3], 106% (inactive); in assay [4] it was 86.9% (inactive); in assay [5], 99% (inactive); in assay [6] (setting [9]), 90.2%; in assay [6] (setting [10]) it was 99%. Besides, the Her2 level in assay [2] was 66.5% (inactive). Moreover, in assay [6] (H69AR cells + 2 uM doxorubicin), the differential viability (reversal) was 8.73% (inactive). Further, the inhibition in assay [7] is -0.39% (inactive); in assay [8], -3.17% (inactive).

For the compound `Cc1cc(C)n(CCCNC(=O)c2ccc3c(c2)NC(=O)CS3)n1`, the viability in assay [1] was 104%; in assay [3] it was 104% (inactive); in assay [4] it was 91.8% (inactive); in assay [5], 89.7% (inactive); in assay [6] (setting [9]), 86.3%; in assay [6] (setting [10]), 89.7%. Also, in assay [2], the Her2 level was 80.5% (inactive). Moreover, the differential viability (reversal) in assay [6] (H69AR cells + 2 uM doxorubicin) is 3.36% (inactive). Besides, the values for the inhibition in assay [7] and in assay [8] were -5.6% (inactive) and -1.48% (inactive), respectively.

Take `CCOC(=O)c1[nH]c2ccc(C)cc2c1N=C(C)N(C)C`: the viability was 100% in assay [1]; 100% (inactive) in assay [3]; 96.5% (inactive) in assay [4]; 97.7% (inactive) in assay [5]; 91.4% in assay [6] (setting [9]); 97.7% in assay [6] (setting [10]). Besides, the Her2 level in assay [2] is 89% (inactive). Also, the differential viability (reversal) in assay [6] (H69AR cells + 2 uM doxorubicin) is 6.32% (inactive). Besides, the inhibition was -0.66% (inactive) in assay [7] and -5.32% (inactive) in assay [8].

`O=S(=O)(c1ccccc1)c1nc(-c2cccs2)oc1NCC1CCCO1` (stereo not given): the viability in assay [1] was 84.5%; in assay [3] it was 84.5% (inactive); in assay [4], 87.9% (inactive); in assay [5], 99.7% (inactive); in assay [6] (setting [9]), 102%; in assay [6] (setting [10]), 99.7%. In addition, in assay [2], the Her2 level was 97% (inactive). The differential viability (reversal) in assay [6] (H69AR cells + 2 uM doxorubicin) is -2.42% (inactive). Moreover, the values for the inhibition in assay [7] and in assay [8] were 2.67% (inactive) and 10.7% (inactive), respectively.
